Data: ChEMBL document CHEMBL1147229, “Isolation and characterization of new epothilone analogues from recombinant Myxococcus xanthus fermentations” (J Nat Prod, 2003)

Key:
Format in all cases: functional, cell-based
[1] = Cytotoxicity against human NCI/ADR cells after 3 days by SRB assay; conditions: NCI/ADR-RES, 72 h
Procedure, shortened: (§1)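 Cells kept in RPMI-1640 with 2 mM L-glutamine, 25 mM HEPES and 10% FBS at 37 °C, 5% CO2. Seeding per well: MCF-7 5000, NCI/ADR 7500, NCI-H460 5000, SF-268 7500; 24 h adherence. Compound at 0.001 to 1000 nM, triplicate wells, 3 days. TCA fixation 1 h at 4 °C, 0.2% SRB 20 min, bound dye extracted in 10 mM Tris, absorbance at 515 nm.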

MCF7 = experiment: Cytotoxicity against human MCF7 cells after 3 days by SRB assay; conditions: MCF7, 72 h; procedure, shortened: as §1
NCI-H460 = experiment: Cytotoxicity against human NCI-H460 cells after 3 days by SRB assay; conditions: NCI-H460, 72 h; procedure, shortened: as §1
SF-268 = experiment: Cytotoxicity against human SF268 cells after 3 days by SRB assay; conditions: SF-268, 72 h; procedure, shortened: as §1

Compound: CC1=C/C[C@@H](/C(C)=C/c2csc(C)n2)OC(=O)C[C@H](O)C(C)(C)C(=O)[C@H](C)[C@@H](O)[C@@H](C)C\C=C\1
- IC50 [1]: 250 nM
- IC50 (MCF7): 47 nM
- IC50 (NCI-H460): 47 nM
- IC50 (SF-268): 92 nM

Compound: CC1=C/C[C@@H](/C(C)=C/c2csc(C)n2)OC(=O)C[C@H](O)C(C)C(=O)[C@H](C)[C@@H](O)[C@@H](C)C\C=C\1 (stereo not given in full)
- IC50 [1]: 395 nM
- IC50 (MCF7): 250 nM
- IC50 (NCI-H460): 345 nM
- IC50 (SF-268): 390 nM

Compound: C/C1=C/C[C@@H](/C(C)=C/c2csc(C)n2)OC(=O)C[C@H](O)C(C)(C)C(=O)[C@H](C)[C@@H](O)[C@@H](C)C(=O)CC1
- IC50 [1]: > 1000 nM
- IC50 (MCF7): 500 nM
- IC50 (NCI-H460): > 1000 nM
- IC50 (SF-268): > 1000 nM

Compound: C/C(=C\c1csc(C)n1)[C@@H]1C/C=C\CCC[C@H](C)[C@H](O)[C@@H](C)C(=O)C(C)(C)[C@@H](O)CC(=O)O1 [EPOTHILONE C]
- IC50 [1]: 310 nM
- IC50 (MCF7): 97 nM
- IC50 (NCI-H460): 280 nM
- IC50 (SF-268): 340 nM

Compound: C/C1=C/C[C@@H](/C(C)=C/c2csc(C)n2)OC(=O)C[C@H](O)C(C)(C)C(=O)[C@H](C)[C@@H](O)[C@@H](C)CCC1 [EPOTHILONE D]
- IC50 [1]: 44 nM
- IC50 (MCF7): 16 nM
- IC50 (NCI-H460): 30 nM
- IC50 (SF-268): 18 nM
